ChEMBL document CHEMBL1122958, “Angiotensin converting enzyme inhibitors. (Mercaptoaroyl)amino acids” (J Med Chem, 1985)
Each block holds one molecule with its values, some of them ahead of it.

Columns and labels:
[1] = target: T1, Angiotensin-converting enzyme (Oryctolagus cuniculus, UniProt P12822); assay: In vitro inhibitory activity against Angiotensin I converting enzyme
T1 sequence (P12822 whole entry): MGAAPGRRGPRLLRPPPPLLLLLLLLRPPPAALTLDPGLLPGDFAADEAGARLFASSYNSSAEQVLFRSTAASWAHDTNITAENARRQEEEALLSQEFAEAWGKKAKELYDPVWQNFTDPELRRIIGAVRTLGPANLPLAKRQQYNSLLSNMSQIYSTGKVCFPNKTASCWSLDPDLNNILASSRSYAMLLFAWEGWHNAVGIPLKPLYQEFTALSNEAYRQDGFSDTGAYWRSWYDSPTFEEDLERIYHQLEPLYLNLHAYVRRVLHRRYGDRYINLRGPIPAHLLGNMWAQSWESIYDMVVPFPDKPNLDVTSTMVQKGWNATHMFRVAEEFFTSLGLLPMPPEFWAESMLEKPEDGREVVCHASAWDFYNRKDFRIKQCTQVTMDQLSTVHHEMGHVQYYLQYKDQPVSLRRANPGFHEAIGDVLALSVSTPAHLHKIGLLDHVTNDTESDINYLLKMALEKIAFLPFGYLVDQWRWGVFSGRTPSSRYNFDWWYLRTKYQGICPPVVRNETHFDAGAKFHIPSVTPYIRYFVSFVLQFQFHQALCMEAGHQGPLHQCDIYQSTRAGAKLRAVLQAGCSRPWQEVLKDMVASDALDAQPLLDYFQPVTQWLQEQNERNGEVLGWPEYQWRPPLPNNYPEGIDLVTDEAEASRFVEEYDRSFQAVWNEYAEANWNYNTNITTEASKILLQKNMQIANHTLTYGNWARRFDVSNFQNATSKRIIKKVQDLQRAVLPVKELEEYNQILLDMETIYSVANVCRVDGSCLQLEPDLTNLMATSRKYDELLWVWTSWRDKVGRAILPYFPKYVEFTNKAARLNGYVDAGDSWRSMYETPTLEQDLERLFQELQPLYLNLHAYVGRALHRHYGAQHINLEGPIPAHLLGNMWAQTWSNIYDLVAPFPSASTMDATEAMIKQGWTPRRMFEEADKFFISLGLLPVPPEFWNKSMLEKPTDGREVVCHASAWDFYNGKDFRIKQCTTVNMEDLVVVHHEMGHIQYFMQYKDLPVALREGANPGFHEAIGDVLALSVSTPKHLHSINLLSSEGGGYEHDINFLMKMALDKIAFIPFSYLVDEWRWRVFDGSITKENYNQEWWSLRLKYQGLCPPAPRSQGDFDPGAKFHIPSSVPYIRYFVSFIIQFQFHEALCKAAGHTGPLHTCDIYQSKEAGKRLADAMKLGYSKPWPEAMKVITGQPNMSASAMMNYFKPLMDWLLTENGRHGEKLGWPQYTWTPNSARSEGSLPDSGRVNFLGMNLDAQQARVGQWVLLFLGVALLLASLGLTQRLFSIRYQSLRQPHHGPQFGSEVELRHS
Procedure, shortened: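 Crude ACE from rabbit lung acetone powder, extracted in cold 0.05 M KH2PO4–0.03 M n-octyl-β-D-glucopyranoside pH 8.3, centrifuged 30000g, supernatant dialysed. Assay in 0.1 M KH2PO4–0.3 M NaCl–2% Me2SO, pH 8.3, 37 °C, substrate hippuryl-L-histidyl-L-leucine 2 mM; started by enzyme addition. Activity compared with and without inhibitor (in Me2SO). IC50 from one concentration–response curve per compound.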

[2] = target: T2, Angiotensin-converting enzyme (Rattus norvegicus) (UniProt P47820); assay: In vivo percent mean decrease in Angiotensin I converting enzyme inhibitory activity in 2 rats administered perorally at a dose of 10 mg/kg; format: functional, organism-based; design: dose 10 mg/kg
T2 sequence (whole entry): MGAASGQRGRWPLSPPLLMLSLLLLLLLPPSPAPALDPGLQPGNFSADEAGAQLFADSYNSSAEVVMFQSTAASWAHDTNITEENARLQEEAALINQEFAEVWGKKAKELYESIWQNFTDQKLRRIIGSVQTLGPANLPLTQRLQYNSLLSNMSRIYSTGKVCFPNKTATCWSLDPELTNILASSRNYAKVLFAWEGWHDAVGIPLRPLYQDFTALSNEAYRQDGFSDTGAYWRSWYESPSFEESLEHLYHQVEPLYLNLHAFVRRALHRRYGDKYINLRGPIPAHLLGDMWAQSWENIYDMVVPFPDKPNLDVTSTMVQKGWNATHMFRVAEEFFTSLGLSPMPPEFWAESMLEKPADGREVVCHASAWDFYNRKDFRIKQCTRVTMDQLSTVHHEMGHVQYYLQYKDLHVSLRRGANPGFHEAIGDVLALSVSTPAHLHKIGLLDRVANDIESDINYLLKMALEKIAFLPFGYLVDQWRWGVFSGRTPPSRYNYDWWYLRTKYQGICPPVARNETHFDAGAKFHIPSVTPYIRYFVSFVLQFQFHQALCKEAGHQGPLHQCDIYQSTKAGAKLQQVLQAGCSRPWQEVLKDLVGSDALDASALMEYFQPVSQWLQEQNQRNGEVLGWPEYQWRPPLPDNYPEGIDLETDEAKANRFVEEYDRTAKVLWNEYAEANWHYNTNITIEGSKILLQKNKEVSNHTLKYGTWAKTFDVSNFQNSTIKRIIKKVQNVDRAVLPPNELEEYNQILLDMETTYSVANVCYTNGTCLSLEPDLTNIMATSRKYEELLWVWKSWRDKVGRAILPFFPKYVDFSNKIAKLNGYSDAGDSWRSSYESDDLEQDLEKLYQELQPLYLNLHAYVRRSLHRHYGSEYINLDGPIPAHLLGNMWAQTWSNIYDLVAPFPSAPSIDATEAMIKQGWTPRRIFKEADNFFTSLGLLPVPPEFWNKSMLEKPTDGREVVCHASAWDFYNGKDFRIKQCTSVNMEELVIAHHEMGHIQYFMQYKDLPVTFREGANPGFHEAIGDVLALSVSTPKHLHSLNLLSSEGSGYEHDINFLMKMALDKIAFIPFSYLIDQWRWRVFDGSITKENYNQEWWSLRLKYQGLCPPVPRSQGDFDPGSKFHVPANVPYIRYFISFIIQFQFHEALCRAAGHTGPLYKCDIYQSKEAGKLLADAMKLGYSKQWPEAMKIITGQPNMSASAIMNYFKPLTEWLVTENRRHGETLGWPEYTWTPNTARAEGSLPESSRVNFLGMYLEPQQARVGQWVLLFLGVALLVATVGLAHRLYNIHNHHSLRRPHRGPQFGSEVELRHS
Procedure, shortened: (§1)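 Conscious normotensive male rats with aortic and vena caval catheters (implanted ≥6 days before), restrained. Angiotensin I and II, 0.25 μg/kg iv, given at 10-min intervals as pressor challenges. Compound given once, generally orally, suspended in 0.5% gum tragacanth. AI repeated every 10 min for ≥2 h. Max inhibition is % of mean of two predose AI responses. Duration runs from dosing until inhibition falls below 30%. ED50 taken from dose–response plot as dose giving 50% inhibition.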

[3] = target: T2, Angiotensin-converting enzyme (Rattus norvegicus); assay: In vivo mean duration for Angiotensin I converting enzyme inhibitory activity in 2 rats administered perorally at a dose of 10 mg/kg; format: functional, organism-based; design: dose 10 mg/kg; procedure, shortened: as §1
[4] = target: T2, Angiotensin-converting enzyme (Rattus norvegicus); assay: In vivo mean duration for Angiotensin I converting enzyme inhibitory activity in 2 rats administered perorally at a dose of 1.5 mg/kg; format: functional, organism-based; design: dose 1.5 mg/kg; procedure, shortened: as §1
[5] = target: T2, Angiotensin-converting enzyme (Rattus norvegicus); assay: In vivo percent mean decrease in Angiotensin I converting enzyme inhibitory activity in 2 rats administered perorally at a dose of 1.5 mg/kg; format: functional, organism-based; design: dose 1.5 mg/kg; procedure, shortened: as §1
[6] = target: T2, Angiotensin-converting enzyme (Rattus norvegicus); assay: In vivo for percent mean decrease in Angiotensin I converting enzyme inhibitory activity in 4 rats administered perorally at a dose of 1.5 mg/kg; format: functional, organism-based; design: dose 1.5 mg/kg; procedure, shortened: as §1
[7] = target: T2, Angiotensin-converting enzyme (Rattus norvegicus); assay: In vivo percent mean decrease in Angiotensin I converting enzyme inhibitory activity in 5 rats administered perorally at a dose of 10 mg/kg; format: functional, organism-based; design: dose 10 mg/kg; procedure, shortened: as §1
[8] = target: T2, Angiotensin-converting enzyme (Rattus norvegicus); assay: In vivo mean duration for Angiotensin I converting enzyme inhibitory activity in 5 rats administered perorally at a dose of 10 mg/kg; format: functional, organism-based; design: dose 10 mg/kg; procedure, shortened: as §1
Rattus norvegicus = assay: Effective dose against ACE inhibitory activity in rat in vivo; format: functional; procedure, shortened: as §1
[9] = target: T2, Angiotensin-converting enzyme (Rattus norvegicus); assay: In vivo percent mean decrease in Angiotensin I converting enzyme inhibitory activity in a rat administered perorally at a dose of 10 mg/kg; format: functional, organism-based; design: dose 10 mg/kg; procedure, shortened: as §1
[10] = target: T2, Angiotensin-converting enzyme (Rattus norvegicus); assay: In vivo mean duration for Angiotensin I converting enzyme inhibitory activity in rat administered perorally at a dose of 10 mg/kg; format: functional, organism-based; design: dose 10 mg/kg; procedure, shortened: as §1
[11] = target: T2, Angiotensin-converting enzyme (Rattus norvegicus); assay: In vivo percent mean decrease in Angiotensin I converting enzyme activity in 2 rats administered perorally at a dose of 10 mg/kg; format: functional, organism-based; design: dose 10 mg/kg; procedure, shortened: as §1

SMILES: CC(C)c1cccc(C(=O)N(CC(=O)O)C2CCCC2)c1S
- IC50 [1]: 120 µM
- Mean decrease [2]: 23%
- Mean duration [3]: 0 min

SMILES: O=C(O)CN(C(=O)c1cc(Cl)cc(Cl)c1O)C1CCCC1
- IC50 [1]: 100 µM

SMILES: CC(=O)Sc1c(C)cccc1C(=O)N(CC(=O)O)C1CCCC1
- IC50 [1]: 2.2 µM
- Mean duration [4]: 20 min
- Mean decrease [5]: 35%

SMILES: CC(=O)Sc1ccccc1C(=O)N(CC(=O)O)C1CCCC1
- IC50 [1]: 9.1 µM
- Mean duration [4]: 0 min
- Mean decrease [5]: 25%

SMILES: O=C(O)CN(C(=O)c1cccc(C(F)(F)F)c1S)C1CCCC1
- IC50 [1]: 0.68 µM
- Mean decrease [2]: 31%
- Mean duration [3]: 20 min

SMILES: CC(=O)Sc1c(F)cccc1C(=O)N(CC(=O)O)C1CCCC1
- IC50 [1]: 0.6 µM
- Mean decrease [2]: 82%
- Mean duration [3]: 90 min

SMILES: O=C(O)CN(C(=O)c1ccccc1S)C1CCCC1
- IC50 [1]: 4.8 µM
- Mean duration [4]: 35 min
- Mean decrease [6]: 34%

SMILES: O=C(O)CN(C(=O)c1cccc(F)c1S)C1CCCC1
- IC50 [1]: 0.55 µM
- Mean decrease [2]: 84%
- Mean duration [3]: 105 min

SMILES: Cc1cccc(C(=O)N(CC(=O)O)C2CCCC2)c1S
- IC50 [1]: 4.6 µM
- Mean decrease [2]: 77%
- Mean duration [3]: 50 min

SMILES: O=C(O)CN(C(=O)c1cccc(Cl)c1S)C1CCCC1
- IC50 [1]: 0.28 µM
- Mean decrease [7]: 85%
- Mean duration [8]: > 4 h
- ED50 (Rattus norvegicus): 0.3 mg/kg

SMILES: CC(=O)Sc1ccc(C(=O)N(CC(=O)O)C2CCCC2)cc1
- IC50 [1]: 21 µM

SMILES: COc1cccc(C(=O)N(CC(=O)O)C2CCCC2)c1S
- IC50 [1]: 0.38 µM
- Mean decrease [7]: 92%
- Mean duration [8]: 4 h
- ED50 (Rattus norvegicus): 0.8 mg/kg

SMILES: O=C(O)CN(C(=O)c1cccc(S)c1)C1CCCC1
- IC50 [1]: 25 µM
- Mean decrease [2]: 13%
- Mean duration [3]: 0 min

SMILES: CCOC(=O)CN(C(=O)c1cc(Cl)cc(Cl)c1OC(C)=O)C1CCCC1
- IC50 [1]: 100 µM

SMILES: O=C(O)CN(C(=O)c1cc(Cl)cc(Cl)c1S)C1CCCC1
- IC50 [1]: 4.1 µM

- Mean duration [4]: 0 min
- Mean decrease [5]: 19%
SMILES: CC(C)(C)C(=O)Sc1ccccc1C(=O)N(CC(=O)O)C1CCCC1

SMILES: CC(=O)Sc1cccc(C(=O)N(CC(=O)O)C2CCCC2)c1
- IC50 [1]: 28 µM

SMILES: O=C(O)CN(C(=O)c1ccccc1[N+](=O)[O-])C1CCCC1
- IC50 [1]: 100 µM
- Mean decrease [9]: 25%
- Mean duration [10]: 0 min

SMILES: O=C(O)CN(C(=O)c1cc(Cl)ccc1S)C1CCCC1
- IC50 [1]: 80 µM
- Mean duration [3]: 0 min
- Mean decrease [11]: 22%

SMILES: O=C(O)CN(C(=O)c1ccccc1C(=O)O)C1CCCC1
- IC50 [1]: 100 µM

SMILES: O=C(O)CN(C(=O)c1ccc(S)cc1)C1CCCC1
- IC50 [1]: 21 µM
